Only some compounds are listed: those with a hit (about 1.8% of all), similar ones and a draw of the others.
PABP polyA inh: PABP poly(A) RNA binding inhibitors, primary screen, biochemical, fluorescence polarization, uHTS; calls only at 35 µM; hit rate 1% among 290,000;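 also: calls also rest on retests at 20 µM and on dose response follow-up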
SUMO HTRF inh: inhibitors of in vitro SUMOylation cascade, primary screen, biochemical, HTRF, uHTS. HTRF SUMOylation assay, SAE1/SAE2 + UBC9. inhibition, % at 35 µM. hit rate 0.36% among 290,000. AID 2006, 2009; in the data active = inhibition above about 50%, passing the limit was not always enough
Target sequence (P63279 whole entry, looked up): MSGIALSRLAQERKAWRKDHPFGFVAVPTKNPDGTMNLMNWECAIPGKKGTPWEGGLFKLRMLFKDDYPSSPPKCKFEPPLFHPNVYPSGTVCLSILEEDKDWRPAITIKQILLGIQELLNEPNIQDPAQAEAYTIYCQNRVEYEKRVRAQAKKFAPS
eIF4E-4G inh: eIF4E–eIF4G protein interaction inhibitors, primary screen, biochemical, uHTS, TR-FRET, eIF4GI fragment. Eukaryotic translation initiation factor 4E (Mus musculus) + Eukaryotic translation …. TR-FRET eIF4E-eIF4GI(517-606) binding, 2 h. inhibition, % at 21.7 µM. hit rate 0.37% among 220,000. AID 782, 2007;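 active = inhibition above about 30%, limit read from the data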;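 also: 0% = full FRET control wells and 100% = background wells lacking eIF4GI fragment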
eIF4H inh: human eIF4H binding inhibitors, primary screen, translation initiation inhibitor project, biochemical, uHTS, fluorescence polarization; hit rate 0.94% among 290,000; eIF4H fluorescence polarization binding assay; Eukaryotic translation initiation factor 4H (Homo sapiens), Q15056; inhibition, % at 35 µM;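 also: calls also rest on retests at 20 µM and on dose response follow-up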
core dimer inh: inhibitors of HCV core protein dimerization, primary screen, biochemical, TR-FRET, high-throughput; hit rate 0.33% among 300,000; TR-FRET GST/Flag-core106 dimerization, 1536-well; AID 1899, 2009; inhibition, % at 5 µM;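 active = inhibition above the mean of all tested compounds plus 3 SD, set per screening campaign, cut at about 45% in these data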
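System: GST/Flag-tagged HCV core106 proteins. Incubation: compound-protein-antibody incubation 4 h at 22.5 °C. Technique: HTRF with 340 nm excitation, 617/671 nm emission. Medium: KF-containing HEPES buffer, pH 7.45, DTT, CHAPS, BSA. Read-out: inhibition (%) from 671 over 617 nm ratio. Also added: Eu(K)-anti-GST 90 ng/mL plus XL665-anti-Flag 1 µg/mL.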
MLLE-PAM2 inh: inhibitors of PABP1 MLLE–PAM2 peptide binding, primary screen, biochemical, fluorescence polarization, FITC-PAM2, GST-MLLE | Polyadenylate-binding protein 1 (Homo sapiens), P11940 | inhibition, % at 20 µM | hit rate 0.36% among 360,000 | AID 588489, 2011; in the data active = inhibition above about 35%, passing the limit was not always enough;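 also: plate controls were DMSO wells with GST-MLLE for no effect and wells lacking GST-MLLE protein for full effect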
* hit, by the source's call. Unless noted, no rule for the calls is given here.

What do the screens show for `O=c1oc(-c2cccs2)nc2sc3c(c12)CCC3`?
PABP polyA inh: inactive; SUMO HTRF inh: 51*; eIF4E-4G inh: -2; eIF4H inh: -4; core dimer inh: 1; MLLE-PAM2 inh: -26

Results for Cc1nc(SCC(=O)NCc2ccco2)c2c3c(sc2n1)CCCC3 ?
PABP polyA inh: inactive; SUMO HTRF inh: 25; eIF4E-4G inh: 1; eIF4H inh: -7; core dimer inh: 12; MLLE-PAM2 inh: -1

How did O=C1CCN2C=Nc3cccc4ccc1c2c34 do in these assays?
PABP polyA inh: inconclusive; SUMO HTRF inh: 66*; eIF4E-4G inh: 4; eIF4H inh: inconclusive; core dimer inh: -7; MLLE-PAM2 inh: inactive

Results for O=C(NC(=S)Nc1cccc2c(O)cccc12)c1ccccc1[N+](=O)[O-] ?
PABP polyA inh: active; SUMO HTRF inh: 65; eIF4H inh: 75*; core dimer inh: 6; MLLE-PAM2 inh: 17

What do the screens show for `CC(=C/c1ccccc1)/C=N/NC(=O)c1nnn(-c2nonc2N)c1CN1CCC(C)CC1`?
PABP polyA inh: inactive; SUMO HTRF inh: -6; eIF4H inh: -2; core dimer inh: 17; MLLE-PAM2 inh: 8

Results for NC(=O)NOCc1c(Cl)cccc1Cl ?
PABP polyA inh: inactive; SUMO HTRF inh: 2; eIF4E-4G inh: 3; eIF4H inh: 1; core dimer inh: 0; MLLE-PAM2 inh: 4

How did CC1(C)NC(=O)N(CCC(=O)Nc2ccc(C(C)(C)C)cc2)C1=O do in these assays?
MLLE-PAM2 inh: -7

What do the screens show for `Nc1ccc2oc(-c3cccc4ccccc34)nc2c1`?
PABP polyA inh: inactive; SUMO HTRF inh: 33; eIF4E-4G inh: 6; eIF4H inh: -3; core dimer inh: -16; MLLE-PAM2 inh: -13

Results for CC1=C(C#N)C(=O)NC(=O)/C1=C\c1ccc(-c2cc(C)c(C)cc2[N+](=O)[O-])o1 ?
PABP polyA inh: inconclusive; eIF4E-4G inh: 48*; eIF4H inh: inconclusive; MLLE-PAM2 inh: 20

Results for O=C(O)CSc1cc(NS(=O)(=O)c2cccc([N+](=O)[O-])c2)c2ccccc2c1O ?
PABP polyA inh: inactive; SUMO HTRF inh: 88*; eIF4E-4G inh: 24; eIF4H inh: -6; MLLE-PAM2 inh: 43*

What do the screens show for `CCOC(=O)C1(CCCc2ccccc2)CCN(Cc2ccn[nH]2)CC1`?
PABP polyA inh: inactive; SUMO HTRF inh: -5; eIF4E-4G inh: 3; eIF4H inh: 0; core dimer inh: -10; MLLE-PAM2 inh: 0

Results for O=C(Nc1ccc(F)cc1)Oc1ccc[nH]c1=O ?
PABP polyA inh: inactive; SUMO HTRF inh: 99*; eIF4E-4G inh: 2; eIF4H inh: 3; core dimer inh: 3; MLLE-PAM2 inh: 3

How did O=c1[nH]nc(CNc2ccc(C(F)(F)F)cc2)c2ccccc12 do in these assays?
PABP polyA inh: inactive; SUMO HTRF inh: -7; eIF4E-4G inh: 5; eIF4H inh: -9; core dimer inh: 6; MLLE-PAM2 inh: 0

What do the screens show for `CCOc1ncccc1C(=O)OCC(=O)NC1CCCCC1`?
MLLE-PAM2 inh: 10

How did CC1(C)C(=O)Nc2ccccc2N1C(=O)COC(=O)C12CC3CC(CC(O)(C3)C1)C2 do in these assays?
PABP polyA inh: inactive; SUMO HTRF inh: -6; eIF4E-4G inh: -4; eIF4H inh: 41; core dimer inh: 57*; MLLE-PAM2 inh: -17

How did Nc1nonc1C(=O)NCCNS(=O)(=O)c1ccc(Br)cc1 do in these assays?
PABP polyA inh: inactive; SUMO HTRF inh: -11; eIF4E-4G inh: -8; eIF4H inh: 0; core dimer inh: -5; MLLE-PAM2 inh: -4

Results for CN(C)CCNc1oc(COc2ccc(Cl)cc2Cl)nc1C#N ?
PABP polyA inh: active; SUMO HTRF inh: -9; eIF4E-4G inh: -11; eIF4H inh: 30; core dimer inh: -6; MLLE-PAM2 inh: 15

What do the screens show for `COC(=O)c1ccc(NS(=O)(=O)c2ccc3[nH]c(=O)oc3c2)cc1`?
PABP polyA inh: inactive; SUMO HTRF inh: -6; eIF4H inh: 66*; core dimer inh: 4; MLLE-PAM2 inh: -25

What do the screens show for `Cc1cc(C)c(S(C)(=O)=O)c(Oc2cccc(C(F)(F)F)c2)n1`?
PABP polyA inh: inactive; SUMO HTRF inh: 14; eIF4E-4G inh: -2; eIF4H inh: -4; core dimer inh: -1; MLLE-PAM2 inh: -3

Screening results deposited in PubChem by several laboratories.
